Assay results taken from ChEMBL document CHEMBL3112577, “Discovery of novel chiral diazepines as bombesin receptor subtype-3 (BRS-3) agonists with low brain penetration” (Bioorg Med Chem Lett, 2014).
≈ marks a conversion by molar mass, not a printed value.

How the values were obtained:
[1] = target: T1, Bombesin receptor subtype-3 (Mus musculus, UniProt O54798); experiment: Agonist activity at mouse BRS-3 expressed in CHOK1 cells after 1 hr by HTRF assay; format: cell-based, CHO-K1
T1 sequence (O54798 whole entry): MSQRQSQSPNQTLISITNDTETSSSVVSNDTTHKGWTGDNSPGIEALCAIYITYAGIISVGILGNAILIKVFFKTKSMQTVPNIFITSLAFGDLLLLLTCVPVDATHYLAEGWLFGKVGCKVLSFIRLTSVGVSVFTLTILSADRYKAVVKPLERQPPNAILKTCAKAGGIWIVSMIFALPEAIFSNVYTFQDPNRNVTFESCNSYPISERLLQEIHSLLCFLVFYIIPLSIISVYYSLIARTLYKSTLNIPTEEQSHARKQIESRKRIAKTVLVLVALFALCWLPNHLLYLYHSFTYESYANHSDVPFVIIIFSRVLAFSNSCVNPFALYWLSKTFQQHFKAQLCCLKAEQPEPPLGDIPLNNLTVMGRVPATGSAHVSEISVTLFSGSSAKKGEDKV
In short: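 CHO-K1 cells stably expressing mouse BRS-3 were plated at 200,000 cells/well and grown 24 h at 37 °C in CO₂. Compounds in HAM with 0.1% BSA plus 20 mM LiCl were added for 1 h at 37 °C. IP1 was detected by HTRF with d2-IP1 and cryptate anti-IP1 antibody after overnight at 4 °C in the dark, read as the 665/620 nm ratio and converted with on-plate IP1 standards. EC50 came from a nonlinear curve fit, averaged over at least 3 runs.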

[2] = target: T2, Bombesin receptor subtype-3 (Homo sapiens, UniProt P32247); experiment: Agonist activity at human BRS-3 expressed in CHOK1 cells after 1 hr by HTRF assay; format: cell-based, CHO-K1
T2 sequence (P32247 whole entry): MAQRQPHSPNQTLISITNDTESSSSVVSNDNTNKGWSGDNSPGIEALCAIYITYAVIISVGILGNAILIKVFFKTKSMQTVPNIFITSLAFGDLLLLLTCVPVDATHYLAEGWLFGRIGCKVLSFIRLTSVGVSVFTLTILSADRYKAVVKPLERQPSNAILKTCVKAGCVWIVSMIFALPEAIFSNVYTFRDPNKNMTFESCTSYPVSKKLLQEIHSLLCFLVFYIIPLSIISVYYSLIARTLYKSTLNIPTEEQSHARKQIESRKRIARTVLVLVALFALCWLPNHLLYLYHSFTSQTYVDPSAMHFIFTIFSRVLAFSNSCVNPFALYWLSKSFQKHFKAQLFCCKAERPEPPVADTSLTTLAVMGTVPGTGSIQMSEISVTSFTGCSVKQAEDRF

[3] = Octanol-phosphate buffered saline distribution coefficient, log D of the compound at pH 7.4; format: physicochemical
In short: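 LogD was measured as partitioning between 1-octanol and phosphate-buffered saline at pH 7.4.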

[4] = Ratio of drug level in brain to plasma of mouse at 30 mg/kg, po after 2.5 hrs; format: ADME, organism-based; design: dose 30 mg/kg, route oral
In short: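 Mice given a single oral dose of 30 mg/kg. Brain and plasma concentrations were measured 2.5 h after dosing, and Kp brain was taken as the brain-to-plasma concentration ratio.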

[5] = Half life in mouse at 10 mg/kg, po; format: ADME, organism-based; design: dose 10 mg/kg, route oral; details: in vivo
In short: (§1)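 Two mice per compound given 10 mg/kg orally in DMA/PG/(20%HPbCD/saline) 10/10/80; values are the average of the 2 mice.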

[6] = Metabolic stability in mouse liver microsomes assessed as compound remaining after 0.5 hrs; format: ADME, Microsome; details: read-out: Stability
In short: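 Compound was incubated 0.5 h with mouse liver microsomes and the percentage of parent remaining was reported.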

[7] = AUC in mouse at 10 mg/kg, po; format: ADME, organism-based; design: dose 10 mg/kg, route oral; details: plasma; in short: as §1
[8] = Cmax in mouse at 10 mg/kg, po; format: ADME, organism-based; design: dose 10 mg/kg, route oral; details: in vivo; in short: as §1
[9] = Fraction unbound in mouse plasma; format: ADME, cell-free
[10] = Solubility of the compound in JP1; format: physicochemical
[11] = Solubility of the compound in JP2; format: physicochemical

Row | Compound | EC50 [1] [nM] | EC50 [2] [nM] | logD [3] | further results
1 | CC(C)(O)c1nc(-c2cccc3c2N(S(=O)(=O)c2ccc(OC(F)(F)F)cc2)Cc2ccc(C(F)(F)F)nc2N3)no1 | 22 | 1.4 |  | 
2 | CC(C)C1CN(Cc2ccccc2)c2ccccc2CN1C(=O)Nc1cccc(N2CCOCC2)c1 (stereo not given) | 34 | 131 |  | 
3 | CC(=O)N1Cc2ccccc2N(Cc2ccccc2)CC1C(C)C (stereo not given) | 256 | 916 |  | 
4 | O=C(Cc1cccc(Oc2cccnc2)c1)N1CCNc2nc(C(F)(F)F)ccc2C1 | 106 | 156 | 3.2 | 
5 | O=C(Cc1cccc(Oc2ccncc2)c1)N1CCNc2nc(C(F)(F)F)ccc2C1 | 621 | 977 | 3.3 | 
6 | Cc1ccc(Oc2cccc(CC(=O)N3CCNc4nc(C(F)(F)F)ccc4C3)c2)cn1 | 2.8 | 9.5 | 3.6 | 
7 | COc1cccc(CC(=O)N2CCNc3nc(C(F)(F)F)ccc3C2)c1 | 1780 | 2040 |  | 
8 | CCOc1cccc(CC(=O)N2CCNc3nc(C(F)(F)F)ccc3C2)c1 | 1210 | 2050 |  | 
9 | CC(C)Oc1cccc(CC(=O)N2CCNc3nc(C(F)(F)F)ccc3C2)c1 | 569 | 381 |  | 
10 | CCCCOc1cccc(CC(=O)N2CCNc3nc(C(F)(F)F)ccc3C2)c1 | 52 | 59 |  | 
11 | CC(C)COc1cccc(CC(=O)N2CCNc3nc(C(F)(F)F)ccc3C2)c1 | 62 | 70 | 4.3 | 
12 | CC(C)(C)COc1cccc(CC(=O)N2CCNc3nc(C(F)(F)F)ccc3C2)c1 | 121 | 199 |  | 
13 | O=C(Cc1cccc(OC2CCCC2)c1)N1CCNc2nc(C(F)(F)F)ccc2C1 | 100 | 41 |  | 
14 | O=C(Cc1cccc(OC2CCCCC2)c1)N1CCNc2nc(C(F)(F)F)ccc2C1 | 8.7 | 8.1 | 4.4 | 
15 | O=C(Cc1cccc(Oc2ccccc2)c1)N1CCNc2nc(C(F)(F)F)ccc2C1CO (stereo not given) | 19 | 12 | 4.1 | 
16 | O=C(O)C1c2ccc(C(F)(F)F)nc2NCCN1C(=O)Cc1cccc(Oc2ccccc2)c1 (stereo not given) | 2260 | 1560 |  | 
17 | O=C(Cc1cccc(Oc2ccccc2)c1)N1CCNc2nc(C(F)(F)F)ccc2C1CCO (stereo not given) | 11 | 11 |  | 

Row | Compound | EC50 [1] [nM] | EC50 [2] [nM] | logD [3] | further results
18 | O=C(O)CC1c2ccc(C(F)(F)F)nc2NCCN1C(=O)Cc1cccc(Oc2ccccc2)c1 (stereo not given) | 15 | 13 | 1.2 | 
19 | O=C(O)C[C@@H]1c2ccc(C(F)(F)F)nc2NCCN1C(=O)Cc1cccc(Oc2ccccc2)c1 | 3.4 | 1.6 | 1.2 | 
20 | O=C(O)C[C@H]1c2ccc(C(F)(F)F)nc2NCCN1C(=O)Cc1cccc(Oc2ccccc2)c1 | 3120 | 2070 | 1.2 | 
21 | O=C(O)C[C@@H]1c2ccc(C(F)(F)F)nc2NCCN1C(=O)Cc1cccc(Oc2ccc(F)cc2)c1 | 2.7 | 1.7 | 1.2 | 
22 | CC(C)COc1cccc(CC(=O)N2CCNc3nc(C(F)(F)F)ccc3[C@H]2CC(=O)O)c1 | 62 | 17 | 0.9 | Kp at 2.5 h [4]: 0.043; half-life [5]: 3.7 h; remaining at 0.5 h [6]: 70%; AUC [7]: 390 ng·h/mL; Cmax [8]: 360 ng/mL; fraction unbound [9]: 0.033; solubility [10]: 40 µg/mL (≈ 85.9 µM); solubility [11]: 810 µg/mL (≈ 1740 µM)
23 | Cc1ccc(Oc2cccc(CC(=O)N3CCNc4nc(C(F)(F)F)ccc4[C@H]3CC(=O)O)c2)cn1 | 3.5 | 1.7 | 0.3 | Kp at 2.5 h [4]: 0.002; half-life [5]: 2.6 h; remaining at 0.5 h [6]: 94%; AUC [7]: 200 ng·h/mL; Cmax [8]: 90 ng/mL; fraction unbound [9]: 0.046; solubility [10]: 960 µg/mL (≈ 1920 µM); solubility [11]: 950 µg/mL (≈ 1900 µM)
24 | CC(C)(C)c1ccc(C(=O)N2Cc3ccc(C(F)(F)F)nc3Nc3ccccc32)cc1 | > 10000 | > 10000 |  | 
25 | CC(C)(C)c1ccc(CC(=O)N2Cc3ccc(C(F)(F)F)nc3Nc3ccccc32)cc1 | 227 | 48 |  | 
26 | O=C(Cc1ccc(Oc2ccccc2)cc1)N1Cc2ccc(C(F)(F)F)nc2Nc2ccccc21 | > 10000 | 368 |  | 
27 | O=C(Cc1cccc(Oc2ccccc2)c1)N1Cc2ccc(C(F)(F)F)nc2Nc2ccccc21 | 46 | 25 |  | 
28 | O=C(Cc1cccc(Oc2ccccc2)c1)N1CCNc2nc(C(F)(F)F)ccc2C1 | 12.2 | 8.5 | 4.5 | Kp at 2.5 h [4]: 0.72; half-life [5]: 0.82 h; remaining at 0.5 h [6]: 0.7%; AUC [7]: 41 ng·h/mL; Cmax [8]: 60 ng/mL; fraction unbound [9]: 0.0067; solubility [10]: 11 µg/mL (≈ 25.7 µM); solubility [11]: 5.1 µg/mL (≈ 11.9 µM)
29 | O=C(Nc1cccc(Oc2ccccc2)c1)N1CCNc2nc(C(F)(F)F)ccc2C1 | 1380 | 4380 |  | 
30 | O=C(Cc1cccc(Oc2ccccc2F)c1)N1CCNc2nc(C(F)(F)F)ccc2C1 | 3.5 | 6.9 | 4.5 | 
31 | O=C(Cc1cccc(Oc2cccc(F)c2)c1)N1CCNc2nc(C(F)(F)F)ccc2C1 | 8.7 | 6.8 | 4.8 | 
32 | O=C(Cc1cccc(Oc2ccc(F)cc2)c1)N1CCNc2nc(C(F)(F)F)ccc2C1 | 2.7 | 3.6 | 4.6 | 
33 | Cc1ccc(Oc2cccc(CC(=O)N3CCNc4nc(C(F)(F)F)ccc4C3)c2)cc1 | 1 | 1.3 | > 4.8 | 
34 | O=C(Cc1cccc(Oc2ccccn2)c1)N1CCNc2nc(C(F)(F)F)ccc2C1 | 244 | 254 | 3.2 | 
